This passage reports cytotoxicity results from ChEMBL document CHEMBL4513216, “Probing the Open Global Health Chemical Diversity Library for Multistage-Active Starting Points for Next-Generation Antimalarials” (ACS Infect Dis, 2020).

The nature of this series: Toxicity liver stage against HepG2, at 10uM. It is filed as cell-based. On the set-up: test concentration 10 uM, cell line HepG2-A16-CD81EGFP. The note with it: human, HepG2-A16-CD81EGFP cells; read-out: INHIBITION
Summed up: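 Uninfected HepG2-A16-CD81EGFP cells, 3 × 10^3 per well, 1536-well, plated on prespotted compound at 10 μM final, parasite-free screening media added to match infected plates; puromycin 10 μM positive, DMSO 0.5% negative; run in parallel with 48 h PbLuc assay at 37 °C, 5% CO2; viability by CellTiter-Glo luminescence, normalized to controls.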

As for `Cc1cc(CN2CCc3nc(C(C)C)nc(O)c3CC2)c(C)s1`, the cytotoxicity at 10 µM was -0.782%.

For the compound `Cc1c(Br)cnn1CC(=O)Nc1ccon1`, the cytotoxicity at 10 µM came to 10.8%.

Regarding `CCNC(=O)N1CC(c2nc(Cc3ccccc3)no2)C1`, the cytotoxicity at 10 µM was -2.98%.

With `CCS(=O)(=O)N1CCOC2(CCCN(c3ncc(F)cn3)C2)C1` (stereo unspecified), the cytotoxicity at 10 µM was found to be 5.86%.

In the case of `Cc1cc(C(=O)N2CC[C@H]3[C@@H]2CCC(=O)N3c2ccccc2)no1`, the cytotoxicity at 10 µM is -113%.

With `Cn1ncnc1CNC(=O)N(CCCO)C1CCc2ccccc21` (stereo unspecified), the cytotoxicity at 10 µM is -5.95%.

Consider `Cc1nc(-c2nnc[nH]2)sc1C(=O)N1CCCC1c1cccs1` (stereo unspecified), for which the cytotoxicity at 10 µM was 11.1%.

As to `CSCCC(=O)NCc1cc2n(n1)CCCN(C1CCCCC1)C2`, the cytotoxicity at 10 µM was determined as 19.9%.

For the compound `CNc1cc(-c2cc(OC)c(OC)c(OC)c2)ncn1`, the cytotoxicity at 10 µM is -11.8%.

As for `Cc1cc(C)n(C2CCN(c3ncnc4c3CCC4)C2)n1` (stereo unspecified), the cytotoxicity at 10 µM worked out at 23.6%.

Turning to `NCc1ccc(Oc2ccc(F)c(F)c2)cc1C(F)(F)F`, the cytotoxicity at 10 µM is -0.587%.

Consider `Cc1cnn(CCC(=O)N2CCCC(c3noc(C)n3)C2)c1` (stereo unspecified), for which the cytotoxicity at 10 µM was -3.98%.

`CC(C)(C)CNC(=O)c1ccc(C(=O)O)nc1`: the cytotoxicity at 10 µM came out at 10.4%.

Turning to `CC(C)c1nn(C)c(Cl)c1CNCC(O)c1cccc(F)c1` (stereo unspecified), the cytotoxicity at 10 µM is -1.83%.

For the compound `O=C(COc1ccc(F)cc1F)N1CCOCC(O)(CN2CCCC2)C1` (stereo unspecified), the cytotoxicity at 10 µM was found to be 0.678%.

As to `CCn1ccnc1CN1CCN(CCc2ccncc2)CC1C` (stereo unspecified), the cytotoxicity at 10 µM is -3.04%.

For the compound `CN(C)Cc1cnc(CC2CCN(CCc3ccccc3)CC2)cn1`, the cytotoxicity at 10 µM is -6.07%.

On to `CCN1CCn2c(C)cnc2C12CCN(C(=O)c1ccco1)CC2`, for which the cytotoxicity at 10 µM turned out to be 4.56%.

For the compound `CCOCc1nc(-c2ccc(F)cc2Cl)n(C)n1`, the cytotoxicity at 10 µM is -10.2%.

For `Cc1ncsc1C(=O)N(C)Cc1ccccc1`, the cytotoxicity at 10 µM was -6.92%.

Regarding `CS(=O)(=O)NCc1nnc2n1CCN(Cc1ccccn1)C2`, the cytotoxicity at 10 µM was -75.5%.

As to `COC(C)c1noc(CN(C)c2ncc(Br)cn2)n1` (stereo unspecified), the cytotoxicity at 10 µM was -1.26%.

As to `COc1cc(OC)c2nc(NCCN3CCNC3=O)cc(C)c2c1`, the cytotoxicity at 10 µM is -3.4%.

As to `Cc1noc(C)c1CN1C[C@H]2CNC[C@H]2C1`, the cytotoxicity at 10 µM is 6.62%.

Consider `Cc1ccccc1CN1CCN(C(=O)c2cnc(C3CC3)[nH]c2=O)CC1`, for which the cytotoxicity at 10 µM worked out at 2.25%.

With `Cc1cc(NCc2noc(C(C)C)n2)nc(-c2ccccc2)n1`, the cytotoxicity at 10 µM came to 11%.

As for `CN(C)C(=O)CN1CCOCC2(C1)CN(c1ncc(F)cn1)CCO2` (stereo unspecified), the cytotoxicity at 10 µM was -6.69%.

With `Cc1nc(CN2CCC3(CCCN(Cc4cccnc4)C3)C2=O)cs1` (stereo unspecified), the cytotoxicity at 10 µM is 20.8%.

With `CCn1ncc2c1C(COCC1CC1)CN(C(=O)c1cccs1)C2` (stereo unspecified), the cytotoxicity at 10 µM was -7.64%.

`Cc1nc(C)n(CC2CCCCN2CCCC#N)n1` (stereo unspecified): the cytotoxicity at 10 µM was determined as 6.73%.

Consider `Cc1oc(-c2ccco2)nc1CN1CCc2cncnc2C1`, for which the cytotoxicity at 10 µM stood at 2.44%.

As to `CCC(CNC1CCN(C(=O)N(C)C)CC1)Oc1ccccc1C` (stereo unspecified), the cytotoxicity at 10 µM is 3.98%.

On to `CCc1nnc(CN(C)c2nc(C3CCCC3)nc3c2cnn3C)o1`, for which the cytotoxicity at 10 µM is -11.3%.

`CNC(=O)N1CCC2(CC1)CN(C(C)C)Cc1cc(F)ccc12`: the cytotoxicity at 10 µM is -2.82%.

As to `Cc1ccsc1[C@@H]1CCN(C(=O)c2cc3ccccc3[nH]2)C[C@H]1O`, the cytotoxicity at 10 µM turned out to be 29%.

For `CS(=O)(=O)NCCNC(=O)NC1(c2ccc(Cl)cc2)CCC1`, the cytotoxicity at 10 µM was -2.48%.

On to `CN(C)S(=O)(=O)N1CC[C@]2(O)CCN(c3nc4ccccc4s3)C[C@@H]2C1`, for which the cytotoxicity at 10 µM is -1.82%.

On to `O=C(c1cccnc1OCC(F)(F)F)N1CCCn2ncnc21`, for which the cytotoxicity at 10 µM was -6.47%.

For the compound `CN(Cc1ccco1)Cc1cncc2c1CCN(Cc1ccoc1)C2`, the cytotoxicity at 10 µM is -108%.

As to `Cc1ccc(-c2nc(CN3CCc4cnc(C)nc4C3)no2)cc1`, the cytotoxicity at 10 µM is -5.12%.

As to `O=C(CC1[C@H]2CN(Cc3ccncc3)C[C@@H]12)N1CCCC1` (stereo partly specified), the cytotoxicity at 10 µM was 2.58%.

On to `Cc1noc(C)c1CN(Cc1ccccc1)C(C)C`, for which the cytotoxicity at 10 µM was -9.74%.

`O=C(CN1CCCC1c1nc2cc(F)ccc2[nH]1)NCc1ccccn1` (stereo unspecified): the cytotoxicity at 10 µM was -0.748%.

In the case of `CCCN(C)c1ccc(C(=O)NCc2ccnc(C)n2)cc1`, the cytotoxicity at 10 µM came out at 6.6%.

Take `Cc1nc(CN2CC(CCCc3ccccn3)(C(=O)N(C)C)C2)co1`: the cytotoxicity at 10 µM was 7.43%.

Regarding `N[C@H]1c2ccccc2C[C@@H]1NC(=O)C1CCN(Cc2ccco2)CC1`, the cytotoxicity at 10 µM was -8.57%.

Regarding `O=C(NCCc1cccnc1)c1nc2c(s1)CCCN2C(=O)C1CC1`, the cytotoxicity at 10 µM is -91.5%.

Turning to `O=C(Nc1nnn[nH]1)c1ccc(I)c(F)c1`, the cytotoxicity at 10 µM is -2.56%.

Regarding `COCC(=O)N1CCC(c2cncc(-c3cccc(F)c3)n2)CC1`, the cytotoxicity at 10 µM was -11.3%.

As for `CC(=O)NCC1CCN(C(=O)NCc2ccc3c(c2)OCCO3)CC1`, the cytotoxicity at 10 µM is -7.11%.

Turning to `Cc1cccc(C(C(=O)NC(C)(C)CN2CCCC2)N(C)C)c1` (stereo unspecified), the cytotoxicity at 10 µM is -3.73%.

On to `CC(O)CN1CCC(CN(C)CCC(=O)NC2CCCCC2)CC1` (stereo unspecified), for which the cytotoxicity at 10 µM was determined as 4.11%.

Regarding `CC(NC(=O)c1ccc(F)cc1F)c1cnn(C)c1` (stereo unspecified), the cytotoxicity at 10 µM amounted to 3.68%.

Turning to `CC(=O)N1CCC2(CC1)CN(CC(C)C)CC21CCNC1=O` (stereo unspecified), the cytotoxicity at 10 µM is -1.07%.

In the case of `O=C(CN1CCN(CC(O)C2CC2)CC1)NCc1ccccc1` (stereo unspecified), the cytotoxicity at 10 µM turned out to be 6.03%.

As to `Cc1cccn2cc(CN3CCCC(O)C3)nc12` (stereo unspecified), the cytotoxicity at 10 µM was found to be 2.25%.

As for `c1cnnc(NCC2CN(CCn3cccn3)CCO2)c1` (stereo unspecified), the cytotoxicity at 10 µM worked out at 5.53%.

Take `O=C1CC(c2ccsc2)c2cnn(C3CCCC3)c2N1` (stereo unspecified): the cytotoxicity at 10 µM was -0.524%.

Regarding `CCn1nnc2c1C(COCC(=O)N(C)C)CN(Cc1ccoc1)C2` (stereo unspecified), the cytotoxicity at 10 µM was -2.98%.

Consider `O=C(C1CCCO1)N1CC[C@@H]2CN(Cc3ccccc3)S(=O)(=O)[C@@H]2CC1` (stereo partly specified), for which the cytotoxicity at 10 µM came out at 12.9%.

Consider `CC(O)CN(CC(=O)NC(=O)NC1CC1)c1ccccc1` (stereo unspecified), for which the cytotoxicity at 10 µM was -2.14%.

As to `O=C(c1cnccn1)N1CCO[C@H]2[C@H](OCc3cccnc3)CC[C@@H]21`, the cytotoxicity at 10 µM is -9.45%.

Consider `CN(C)c1cccc(C(=O)N2CCC(c3n[nH]c(C4CC4)n3)CC2)c1`, for which the cytotoxicity at 10 µM is -11.2%.

In the case of `CC(C)c1cc(Br)ccc1NC(=O)NCC(O)CO` (stereo unspecified), the cytotoxicity at 10 µM worked out at 9.45%.

Consider `Cn1ccnc1SCCNc1nccc(C(F)(F)F)n1`, for which the cytotoxicity at 10 µM is -51%.

For `c1cncc(CN2Cc3nccn3CC(Cn3cncn3)C2)c1` (stereo unspecified), the cytotoxicity at 10 µM was -136%.

For `CC(C)(C)C(=O)N1C[C@@H]2COC[C@]2(c2nnc(C3CC3)o2)C1`, the cytotoxicity at 10 µM was -2.47%.

`CN1C(=O)C2(CC(=O)Nc3[nH]ncc32)c2cc(Cl)ccc21` (stereo unspecified): the cytotoxicity at 10 µM is -1.89%.

On to `c1cnc(NCc2nnn3c2CN(Cc2ccsc2)CCC3)nc1`, for which the cytotoxicity at 10 µM came out at 10.8%.

Take `Cc1cnc2n(c1=O)CC(C(=O)NCc1ccccc1Cl)CS2` (stereo unspecified): the cytotoxicity at 10 µM was -1.74%.

For `COc1ccc(CN2CCC=C(C(C)NC(C)=O)C2)cc1` (stereo unspecified), the cytotoxicity at 10 µM was -5.5%.

Regarding `COc1ccc(C(=O)N2CCC(Oc3ccc(C)cc3)(C(=O)O)CC2)o1`, the cytotoxicity at 10 µM amounted to 9.68%.

As to `O=C1CCC2(CCCN(C(=O)Cc3cccnc3)C2)N1` (stereo unspecified), the cytotoxicity at 10 µM turned out to be 6.88%.

`Cc1cc(C(N)=O)ccc1NC(=O)N1CCN(c2cccs2)CC1`: the cytotoxicity at 10 µM came to 10.1%.

`Cc1csc(N2CCCN(C(=O)c3cccs3)CC2)n1`: the cytotoxicity at 10 µM was -8.08%.

With `CC(=O)Nc1cccc([C@H]2C[C@@H](NC(C)=O)CCO2)c1`, the cytotoxicity at 10 µM is -0.825%.

On to `COCC1c2nnn(CC3CC3)c2CCN1C(=O)c1ccnnc1` (stereo unspecified), for which the cytotoxicity at 10 µM was -7.44%.

For `O=C1CC2(CCN(C(=O)c3ccc4c(c3)CCCO4)C2)C(=O)N1` (stereo unspecified), the cytotoxicity at 10 µM turned out to be 3.67%.

`N#CC1(C(=O)N2CCCN(Cc3cscn3)CC2)CCCCC1`: the cytotoxicity at 10 µM is -2.54%.

`CC(Cn1cncn1)NC(=O)c1cn(Cc2ccccc2F)nn1` (stereo unspecified): the cytotoxicity at 10 µM is -1.62%.

On to `COCc1nc(CNc2cccc(-c3nc(C)c(C)o3)c2)cs1`, for which the cytotoxicity at 10 µM amounted to 5.11%.

Regarding `CN(C)CCNC(=O)c1ccc(OC2CCN(S(C)(=O)=O)CC2)c(Cl)c1`, the cytotoxicity at 10 µM came to 1.33%.

On to `COCc1ccccc1C(=O)NS(=O)(=O)c1ccc2c(c1)CCC(=O)N2`, for which the cytotoxicity at 10 µM was -1.74%.

Consider `NC(=O)N1CCC2(CC1)CN(Cc1cccnc1)C(=O)CO2`, for which the cytotoxicity at 10 µM is 3.63%.

As to `CCCC(=O)N1CCC([C@@H]2C[C@H](C(F)(F)F)n3nc(C)cc3N2)CC1`, the cytotoxicity at 10 µM is -16.1%.

Take `CCc1csc(NC(=O)Nc2c(C)n[nH]c2C)n1`: the cytotoxicity at 10 µM was -3.41%.

As to `Cc1cc(CN(C)CC2CC(C3CCCCC3)=NO2)no1` (stereo unspecified), the cytotoxicity at 10 µM turned out to be 22.4%.

Regarding `CCS(=O)(=O)N1C[C@@H]2CN(Cc3cnn(C)c3)CCO[C@@H]2C1`, the cytotoxicity at 10 µM is -0.646%.

As for `Cn1cc(C(=O)N2CC[C@@]3(O)CCN(C(=O)C4CCC4)C[C@H]3C2)cn1`, the cytotoxicity at 10 µM was -140%.

Take `O=C1CO[C@@H]2CN(CC3CC3)C[C@H]2N1Cc1cccc(F)c1`: the cytotoxicity at 10 µM was -69.9%.

With `Cn1c(C(=O)N(CC(N)=O)C2CCCC2)cc(Cl)c1Cl`, the cytotoxicity at 10 µM amounted to 9.31%.

For `COc1ccc(NC(=O)c2cnc(C3CCN(C)CC3)nc2C)cc1`, the cytotoxicity at 10 µM was -1.46%.

In the case of `COCC(=O)N1CCC2(C1)c1ccccc1S(=O)(=O)N2CCC(C)C` (stereo unspecified), the cytotoxicity at 10 µM is -4.26%.

On to `COCc1cn(CC2CCN(Cc3c(C)[nH]c4ccccc34)CC2)nn1`, for which the cytotoxicity at 10 µM is -5.36%.

For `CCc1cc(N[C@@H]2CC[C@@H](N)C2)n2nc(C)c(C)c2n1`, the cytotoxicity at 10 µM was found to be 2.2%.

Turning to `Cc1noc([C@H]2C[C@H]3OCC[C@H]3N(Cc3ccc4c(c3)OCO4)C2)n1`, the cytotoxicity at 10 µM turned out to be 2.67%.
